ChEMBL document CHEMBL4049407, “Positional Scanning Identifies the Molecular Determinants of a High Affinity Multi-Leucine Inhibitor for Furin and PACE4” (J Med Chem, 2017)
Square brackets hold non-standard residues; d marks the D form. Peptide text beside a SMILES is read from it. * marks the point of attachment. FITC = O=C1OC2(c3ccc(O)cc3Oc3cc(O)ccc32)c2ccc(NC(=S)*)cc21; NH(4-amidinobenzyl) = N=C(N)c1ccc(CN*)cc1; βAla = NCCC(=O)O

What was measured:
Homo sapiens = organism: Homo sapiens; assay: Selectivity index, ratio of Ki for recombinant human furin expressed in drosophila S2 cells to Ki for recombinant human PACE4 expressed in drosophila S2 cells; format: cell-based
Procedure, shortened: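 Ratio Ki(furin)/Ki(PACE4). […] PACE4 buffer was BisTris pH 6.5; furin buffer was HEPES pH 7.5, or BisTris pH 6.5 for His peptides. Ki fitted by Morrison equation from three independent experiments.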

[1] = target: T1, Proprotein convertase subtilisin/kexin type 6 (Homo sapiens, UniProt P29122); assay: Inhibition of recombinant human PACE4 expressed in drosophila S2 cells using pyrGlu-Arg-Thr-Lys-Arg-7-amido-4-methylcoumarin as substrate after 60 mins by spectrofluorometry method; format: cell-based
T1 sequence (P29122 whole entry): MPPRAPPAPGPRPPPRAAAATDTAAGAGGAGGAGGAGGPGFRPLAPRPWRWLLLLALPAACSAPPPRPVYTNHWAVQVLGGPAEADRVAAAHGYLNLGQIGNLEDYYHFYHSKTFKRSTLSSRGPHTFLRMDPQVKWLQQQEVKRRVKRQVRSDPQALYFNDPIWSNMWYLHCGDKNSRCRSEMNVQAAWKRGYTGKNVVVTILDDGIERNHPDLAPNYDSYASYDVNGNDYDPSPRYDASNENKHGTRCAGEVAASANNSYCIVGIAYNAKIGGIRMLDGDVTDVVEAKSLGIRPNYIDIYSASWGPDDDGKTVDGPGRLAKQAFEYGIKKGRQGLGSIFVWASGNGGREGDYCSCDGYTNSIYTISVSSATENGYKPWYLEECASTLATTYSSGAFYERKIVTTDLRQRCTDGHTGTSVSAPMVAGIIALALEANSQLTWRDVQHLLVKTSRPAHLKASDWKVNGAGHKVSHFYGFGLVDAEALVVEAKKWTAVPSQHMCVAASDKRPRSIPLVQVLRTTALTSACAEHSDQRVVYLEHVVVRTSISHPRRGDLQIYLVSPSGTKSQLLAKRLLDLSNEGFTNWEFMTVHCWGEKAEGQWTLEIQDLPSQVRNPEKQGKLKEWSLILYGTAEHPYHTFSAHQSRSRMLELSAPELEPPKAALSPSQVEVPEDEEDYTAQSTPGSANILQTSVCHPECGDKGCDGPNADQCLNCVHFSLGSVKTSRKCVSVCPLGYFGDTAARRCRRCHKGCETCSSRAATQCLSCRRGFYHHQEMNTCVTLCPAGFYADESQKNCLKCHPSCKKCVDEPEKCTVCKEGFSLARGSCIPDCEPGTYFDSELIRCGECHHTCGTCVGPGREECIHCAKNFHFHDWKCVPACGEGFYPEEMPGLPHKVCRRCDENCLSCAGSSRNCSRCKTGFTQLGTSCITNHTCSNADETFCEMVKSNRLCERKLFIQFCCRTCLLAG
Procedure, shortened: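 Human recombinant purified PACE4 at 2 units/100 µL (20.18 nM), in 20 mM BisTris pH 6.5, 1 mM CaCl2, 1.8 mg/mL BSA. Substrate 100 µM, KM 4.035 µM. Inhibitor 1 nM to 10 µM; 60 min at 37°C. Fluorescence ex 370 / em 460 nm. Ki by Morrison tight-binding equation; three independent experiments, mean ± SD.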

Furin = Furin (Homo sapiens, UniProt P09958); assay: Inhibition of recombinant human furin expressed in drosophila S2 cells using pyrGlu-Arg-Thr-Lys-Arg-7-amido-4-methylcoumarin as substrate after 60 mins by spectrofluorometry method; format: cell-based
Sequence of Furin (P09958 whole entry): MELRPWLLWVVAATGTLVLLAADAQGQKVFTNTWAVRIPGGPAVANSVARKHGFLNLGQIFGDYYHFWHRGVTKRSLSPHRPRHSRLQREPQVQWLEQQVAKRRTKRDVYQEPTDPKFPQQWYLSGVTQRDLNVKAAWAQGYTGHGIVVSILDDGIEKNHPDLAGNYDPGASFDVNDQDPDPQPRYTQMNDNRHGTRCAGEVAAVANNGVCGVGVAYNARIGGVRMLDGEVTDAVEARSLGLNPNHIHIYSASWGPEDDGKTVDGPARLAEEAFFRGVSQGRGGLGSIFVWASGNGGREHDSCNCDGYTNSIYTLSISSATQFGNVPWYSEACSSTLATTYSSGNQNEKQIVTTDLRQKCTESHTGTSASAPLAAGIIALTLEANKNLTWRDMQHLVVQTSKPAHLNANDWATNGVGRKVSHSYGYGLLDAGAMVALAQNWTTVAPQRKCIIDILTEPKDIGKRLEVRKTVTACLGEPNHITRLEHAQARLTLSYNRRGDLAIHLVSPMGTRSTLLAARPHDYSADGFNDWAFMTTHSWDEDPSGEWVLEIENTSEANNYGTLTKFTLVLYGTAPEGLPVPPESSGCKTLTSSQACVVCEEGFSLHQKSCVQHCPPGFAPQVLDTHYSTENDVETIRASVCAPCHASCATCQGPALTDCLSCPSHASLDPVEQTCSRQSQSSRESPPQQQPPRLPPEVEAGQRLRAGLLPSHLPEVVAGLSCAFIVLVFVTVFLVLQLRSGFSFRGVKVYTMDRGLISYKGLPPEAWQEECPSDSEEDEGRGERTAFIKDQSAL
Procedure, shortened: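 Human recombinant purified furin at 2 units/100 µL (0.54 nM), in 100 mM HEPES pH 7.5, 1 mM CaCl2, 1 mM β-mercaptoethanol, 1.8 mg/mL BSA. His-containing peptides run instead in 20 mM BisTris pH 6.5 with the same additives. Substrate 100 µM, KM 5.04 µM. Inhibitor 1 nM to 10 µM; 60 min at 37°C. Fluorescence ex 370 / em 460 nm. Ki by Morrison equation; triplicate experiments, mean ± SD.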

DU-145 = assay: Antiproliferative activity against human DU145 cells assessed as reduction in metabolic activity after 72 hrs by MTT assay; format: functional, cell-based; settings: DU-145, 72 h
Procedure, shortened: (§1)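 Cells kept at 37°C, 5% CO2 in RPMI 1640 (DU145 with 5% FBS, 1500 cells/well; LNCaP with 10% FBS, 2500 cells/well) on poly-L-lysine coated plates. Peptides added 24 h after plating in fresh serum medium at 0, 1, 10, 25, 50, 75, 100, 250 µM for 72 h. MTT 1 mg/mL final for 4 h; formazan dissolved in 2-propanol HCl. Signal normalised to water vehicle; IC50 from dose-response curves.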

LNCaP = assay: Antiproliferative activity against human LNCAP cells assessed as reduction in metabolic activity after 72 hrs by MTT assay; format: functional, cell-based; procedure, shortened: as §1
[2] = Drug uptake in human DU145 cells assessed as geometric mean fluorescence intensity preincubated for 1 hr followed by trypsin washout for 5 mins by propidium iodine-staining based FACS analysis; format: ADME, cell-based; settings: du-145, 5 min
Procedure, shortened: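 DU145 cells given FITC-labelled peptide (10 µM) for 1 h in serum-free RPMI, harvested by trypsin:EDTA, then washed twice with 0.05% trypsin for 5 min at 37 °C to strip membrane-bound peptide. Propidium iodide (10 µg/mL, 2 min) excluded damaged cells. 10 000 events/sample were read by flow cytometry as geometric mean fluorescence.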

[3] = Drug uptake in human DU145 cells assessed as geometric mean fluorescence intensity after 1 hr by propidium iodine-staining based FACS analysis; format: ADME, cell-based; settings: du-145, 1 h
Procedure, shortened: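 DU145 cells exposed 1 h to FITC-labelled peptide (10 µM) in serum-free RPMI, detached with trypsin:EDTA and pelleted, with no trypsin wash. Dead cells excluded by 2 min propidium iodide (10 µg/mL). Flow cytometry read 10 000 events/sample, and uptake was given as geometric mean fluorescence.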

Structure (SMILES) | Ratio Ki (Homo sapiens) | Ki [1] [nM] | Ki (Furin) [nM] | IC50 (DU-145) [nM] | IC50 (LNCaP) [nM] | Flu intensity [2] | Flu intensity [3]
CC[C@H](C)[C@H](NC(=O)[C@H](CC(C)C)NC(=O)[C@H](CC(C)C)NC(C)=O)C(=O)N[C@@H](CC(C)C)C(=O)N[C@@H](CCCNC(=N)N)C(=O)N[C@H](C(=O)N[C@@H](CCCCN)C(=O)NCc1ccc(C(=N)N)cc1)C(C)C (Ac-LLILRVK-{NH(4-amidinobenzyl)}) | 3 | 10 | 30 | 32000 | 80000 |  | 
CC(=O)N[C@@H](CC(C)C)C(=O)N[C@@H](CC(C)C)C(=O)N[C@@H](CC(C)C)C(=O)N[C@@H](Cc1ccccc1)C(=O)N[C@@H](CCCNC(=N)N)C(=O)N[C@H](C(=O)N[C@@H](CCCCN)C(=O)NCc1ccc(C(=N)N)cc1)C(C)C (Ac-LLLFRVK-{NH(4-amidinobenzyl)}) | 1.5 | 4 | 6 | 40000 | 50000 |  | 
CC[C@H](C)[C@H](NC(=O)[C@H](CC(C)C)NC(=O)[C@H](CC(C)C)NC(=O)[C@H](CC(C)C)NC(C)=O)C(=O)N[C@@H](CCCNC(=N)N)C(=O)N[C@H](C(=O)N[C@@H](CCCCN)C(=O)NCc1ccc(C(=N)N)cc1)C(C)C (Ac-LLLIRVK-{NH(4-amidinobenzyl)}) | 3.4 | 8 | 27 | 50000 | 28000 |  | 
CC(=O)N[C@@H](CC(C)C)C(=O)N[C@@H](CC(C)C)C(=O)N[C@@H](CC(C)C)C(=O)N[C@@H](CCC(N)=O)C(=O)N[C@@H](CCCNC(=N)N)C(=O)N[C@H](C(=O)N[C@@H](CCCCN)C(=O)NCc1ccc(C(=N)N)cc1)C(C)C (Ac-LLLQRVK-{NH(4-amidinobenzyl)}) | 0.8 | 5 | 4 | 12000 | 26000 |  | 
CC(=O)N[C@@H](CC(C)C)C(=O)N[C@@H](CC(C)C)C(=O)N[C@@H](CC(C)C)C(=O)N[C@H](C(=O)N[C@@H](CCCNC(=N)N)C(=O)N[C@H](C(=O)N[C@@H](CCCCN)C(=O)NCc1ccc(C(=N)N)cc1)C(C)C)C(C)C (Ac-LLLVRVK-{NH(4-amidinobenzyl)}) | 1.9 | 2.1 | 4 | 45000 | 60000 |  | 
CC(=O)N[C@@H](CC(C)C)C(=O)N[C@@H](CC(C)C)C(=O)N[C@@H](Cc1ccc(O)cc1)C(=O)N[C@@H](CC(C)C)C(=O)N[C@@H](CCCNC(=N)N)C(=O)N[C@H](C(=O)N[C@@H](CCCCN)C(=O)NCc1ccc(C(=N)N)cc1)C(C)C (Ac-LLYLRVK-{NH(4-amidinobenzyl)}) | 1.2 | 4.8 | 5.9 | 50000 | 130000 |  | 
CC(=O)N[C@@H](CC(C)C)C(=O)N[C@@H](Cc1c[nH]c2ccccc12)C(=O)N[C@@H](CC(C)C)C(=O)N[C@@H](CC(C)C)C(=O)N[C@@H](CCCNC(=N)N)C(=O)N[C@H](C(=O)N[C@@H](CCCCN)C(=O)NCc1ccc(C(=N)N)cc1)C(C)C (Ac-LWLLRVK-{NH(4-amidinobenzyl)}) | 1.6 | 8 | 13 | 35000 | 50000 |  | 
CC(=O)N[C@@H](CCC(N)=O)C(=O)N[C@@H](CC(C)C)C(=O)N[C@@H](CC(C)C)C(=O)N[C@@H](CC(C)C)C(=O)N[C@@H](CCCNC(=N)N)C(=O)N[C@H](C(=O)N[C@@H](CCCCN)C(=O)NCc1ccc(C(=N)N)cc1)C(C)C (Ac-QLLLRVK-{NH(4-amidinobenzyl)}) | 1 | 3 | 3 | 150000 | > 250000 |  | 
CC(=O)N[C@@H](CO)C(=O)N[C@@H](CC(C)C)C(=O)N[C@@H](CC(C)C)C(=O)N[C@@H](CC(C)C)C(=O)N[C@@H](CCCNC(=N)N)C(=O)N[C@H](C(=O)N[C@@H](CCCCN)C(=O)NCc1ccc(C(=N)N)cc1)C(C)C (Ac-SLLLRVK-{NH(4-amidinobenzyl)}) | 0.7 | 6 | 4 | 100000 | > 250000 |  | 
CC(=O)N[C@H](C(=O)N[C@@H](CC(C)C)C(=O)N[C@@H](CC(C)C)C(=O)N[C@@H](CC(C)C)C(=O)N[C@@H](CCCNC(=N)N)C(=O)N[C@H](C(=O)N[C@@H](CCCCN)C(=O)NCc1ccc(C(=N)N)cc1)C(C)C)[C@@H](C)O (Ac-TLLLRVK-{NH(4-amidinobenzyl)}) | 0.6 | 4 | 2.4 | 140000 | 110000 |  | 
CC(=O)N[C@H](C(=O)N[C@@H](CC(C)C)C(=O)N[C@@H](CC(C)C)C(=O)N[C@@H](CC(C)C)C(=O)N[C@@H](CCCNC(=N)N)C(=O)N[C@H](C(=O)N[C@@H](CCCCN)C(=O)NCc1ccc(C(=N)N)cc1)C(C)C)C(C)C (Ac-VLLLRVK-{NH(4-amidinobenzyl)}) | 0.8 | 5 | 4 | 75000 | 70000 |  | 
CC(=O)N[C@@H](Cc1c[nH]c2ccccc12)C(=O)N[C@@H](CC(C)C)C(=O)N[C@@H](CC(C)C)C(=O)N[C@@H](CC(C)C)C(=O)N[C@@H](CCCNC(=N)N)C(=O)N[C@H](C(=O)N[C@@H](CCCCN)C(=O)NCc1ccc(C(=N)N)cc1)C(C)C (Ac-WLLLRVK-{NH(4-amidinobenzyl)}) | 0.7 | 9 | 6 | 23000 | 39000 |  | 
CC(=O)N[C@@H](Cc1ccc(O)cc1)C(=O)N[C@@H](CC(C)C)C(=O)N[C@@H](CC(C)C)C(=O)N[C@@H](CC(C)C)C(=O)N[C@@H](CCCNC(=N)N)C(=O)N[C@H](C(=O)N[C@@H](CCCCN)C(=O)NCc1ccc(C(=N)N)cc1)C(C)C (Ac-YLLLRVK-{NH(4-amidinobenzyl)}) | 0.6 | 6.2 | 4 | 23000 | 160000 |  | 
CC(=O)N[C@H](CC(C)C)C(=O)N[C@@H](CC(C)C)C(=O)N[C@@H](CC(C)C)C(=O)N[C@@H](CC(C)C)C(=O)N[C@@H](CCCNC(=N)N)C(=O)N[C@H](C(=O)N[C@@H](CCCCN)C(=O)NCc1ccc(C(=N)N)cc1)C(C)C (Ac-[dL]LLLRVK-{NH(4-amidinobenzyl)}) | 2 | 4.9 | 9.8 | 25000 | 40000 |  | 
CC[C@H](C)[C@H](NC(=O)[C@H](CC(C)C)NC(=O)[C@H](CC(C)C)NC(=O)[C@H](CC(C)C)NC(=O)CCNC(=S)Nc1ccc2c(c1)C(=O)OC21c2ccc(O)cc2Oc2cc(O)ccc21)C(=O)N[C@@H](CCCNC(=N)N)C(=O)N[C@H](C(=O)N[C@@H](CCCCN)C(=O)NCc1ccc(C(=N)N)cc1)C(C)C ({FITC-βAla}-LLLIRVK-{NH(4-amidinobenzyl)}) |  |  |  |  |  | 99.26 | 87.66
